Measured values gathered from unrelated publications.
Lines come from different studies, so protocols differ.
SLC22A11: Solute carrier family 22 member 11 (SLC22A11, Homo sapiens, UniProt Q9NSA0)
60 kDa heat shock protein, mitochondrial: 60 kDa heat shock protein, mitochondrial (Homo sapiens, UniProt P10809)
ERBB2: Receptor tyrosine-protein kinase erbB-2 (ERBB2, Homo sapiens, UniProt P04626)
CYP2C19: Cytochrome P450 2C19 (CYP2C19, Homo sapiens, UniProt P33261)

| Compound | target | assay | test system | conditions | endpoint | result |
| --- | --- | --- | --- | --- | --- | --- |
| CNC(=O)c1ccc(Nc2ncc(C(F)(F)F)c(NCc3nccnc3N(C)S(C)(=O)=O)n2)cc1 | cGMP-dependent 3',5'-cyclic phosphodiesterase (PDE2A, Homo sapiens, UniProt O00408) | enzyme activity, inhibitor |  |  | IC50 | 3.8 µM |
| Cn1c(=O)c2c(ncn2C)n(C)c1=O | SLC22A11 | transporter uptake, inhibitor, radiometric |  | oocytes | IC50 | 575 µM |
| O=C1c2cccc3c2[C@H](CCC3)CN1[C@@H]1CN2CCC1CC2 | 5-hydroxytryptamine receptor 3A (HTR3A, Homo sapiens, UniProt P46098) | ligand displacement, radioligand |  |  | Ki | 0.000246 µM |
| Nc1ncnc2c1ncn2[C@@H]1O[C@H](CO)[C@@H](O)[C@H]1O | SLC22A11 | transporter uptake, inhibitor, radiometric |  | oocytes | IC50 | > 2000 µM |
| O=C1CC[C@H](N2Cc3cc(N4CCN(CC5CCN(c6ccc([C@@H]7c8ccc(O)cc8CC[C@@H]7c7ccccc7)cc6)CC5)CC4)ccc3C2=O)C(=O)N1 | Androgen receptor (AR, Homo sapiens, UniProt P10275) | ligand displacement, radioligand |  |  | IC50 | 0.1 µM |
| Cc1nn(C)c2ncc(C(=O)NCC3CC(Br)=NO3)c(Cl)c12 (stereo not drawn) | 60 kDa heat shock protein, mitochondrial | ATPase activity, inhibitor |  |  | IC50 | > 250 µM |
| CC(C)(C)OC(=O)N1CCN(Cc2ccn(Cc3ccc(Cl)cc3)c(=O)c2O)CC1 | Lysine-specific demethylase 3B (KDM3B, Homo sapiens, UniProt Q7LBC6) | enzyme activity, inhibitor, AlphaScreen |  |  | IC50 | 4.79 µM |
| O=C(O)Cc1csc(NC(=O)c2cc3ccccc3[nH]2)n1 | ERBB2 | enzyme activity, inhibitor |  |  | IC50 | 0.618 µM |
| O=C1CCc2ccccc2O1 | Carbonic anhydrase 2 (CA2, Homo sapiens, UniProt P00918) | enzyme activity, inhibitor, stopped-flow |  |  | Ki | 48.5 µM |
| Cn1ncc2c(Cl)c(C(=O)NCc3ccccc3)cnc21 | 60 kDa heat shock protein, mitochondrial | ATPase activity, inhibitor |  |  | IC50 | > 250 µM |
| Cn1cncc1[C@@](N)(c1ccc(Cl)cc1)c1ccc2c(c1)c(-c1cccc(Cl)c1)cc(=O)n2C | CYP2C19 | enzyme activity, inhibitor | human, liver microsomes |  | Ki | 0.75 µM |
| Cn1nc2c(=O)n(C3CC3)cnc2c1[C@](O)(c1cnc(C(F)(F)F)c(Cl)c1)C(F)(F)F | CYP2C19 | enzyme activity, inhibitor | human, liver microsomes | pH 7.4 | IC50 | > 20 µM |
| COC(=O)Nc1nc2ccc(C(=O)c3ccccc3)cc2[nH]1 | Tyrosine-protein kinase ABL1 (ABL1, Homo sapiens, UniProt P00519) | enzyme activity, inhibitor, mobility shift |  |  | IC50 | 1.78 µM |
| COc1ccc2[nH]c(C(=O)Nc3nc(CC(=O)O)cs3)cc2c1 | ERBB2 | enzyme activity, inhibitor |  |  | IC50 | 1.77 µM |
| Cn1nc2c(=O)n(C3CC3)ncc2c1[C@](O)(c1cnc(C(F)(F)F)c(Cl)c1)C(F)(F)F | CYP2C19 | enzyme activity, inhibitor | human, liver microsomes | pH 7.4 | IC50 | > 20 µM |
